Measurements of several laboratories.
Each line is one published result; the experiments were not run side by side.
Target: Hormonally up-regulated neu tumor-associated kinase (HUNK, Homo sapiens, UniProt P57058)
One construct used (P57058 1-714): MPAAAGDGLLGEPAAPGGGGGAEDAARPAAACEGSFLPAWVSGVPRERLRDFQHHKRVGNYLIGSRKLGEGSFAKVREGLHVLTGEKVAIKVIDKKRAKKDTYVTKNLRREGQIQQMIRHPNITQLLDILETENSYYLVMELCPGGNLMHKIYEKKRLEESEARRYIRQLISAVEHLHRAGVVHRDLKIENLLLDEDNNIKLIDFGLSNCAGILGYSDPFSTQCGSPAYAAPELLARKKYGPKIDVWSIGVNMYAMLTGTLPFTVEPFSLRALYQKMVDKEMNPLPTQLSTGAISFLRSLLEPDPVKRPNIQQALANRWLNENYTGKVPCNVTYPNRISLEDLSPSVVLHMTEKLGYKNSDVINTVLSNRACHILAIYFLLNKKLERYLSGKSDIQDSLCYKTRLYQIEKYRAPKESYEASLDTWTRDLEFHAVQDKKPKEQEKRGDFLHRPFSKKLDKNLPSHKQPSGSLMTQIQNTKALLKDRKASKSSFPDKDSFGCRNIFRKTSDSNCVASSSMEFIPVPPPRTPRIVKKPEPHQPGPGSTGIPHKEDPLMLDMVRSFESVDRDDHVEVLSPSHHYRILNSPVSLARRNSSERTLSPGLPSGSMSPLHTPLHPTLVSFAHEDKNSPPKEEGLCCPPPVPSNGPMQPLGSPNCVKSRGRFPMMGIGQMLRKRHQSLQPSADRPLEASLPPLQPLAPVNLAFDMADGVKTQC

CN(C)c1nccc(-c2cnc3ncccn23)n1
remaining binding (binding; 1 µM): 83%

CN([C@@H]1CCc2c(CC(=O)O)c3ccccc3n2C1)S(=O)(=O)c1ccc(F)cc1
remaining binding (cell-free assay, competition with immobilised ligand; 1 µM): 99%

COc1ncc2cc3ccccc3nc2c1C#N
remaining binding (cell-free assay, competition with immobilised ligand; 5 µM): 100%

Cc1nc(N2CC[C@@H](O)C2)ncc1-c1cc(C(F)(F)F)cc2[nH]ncc12
remaining binding (binding, competition with immobilised ligand; 1 µM): 100%

O=C(c1ccc(Nc2ncc(Cl)c(-c3cc4ccccc4s3)n2)cc1)N1CCC(N2CCCC2)CC1
remaining binding (binding, competition with immobilised ligand; 1 µM): 100%

N[C@@H]1CCN(c2nccc(-c3cnn4ncccc34)n2)C1
remaining binding (binding; 1 µM): 100%

COc1cnc(Nc2cccc(S(N)(=O)=O)c2)nc1N1CCN(c2ccccc2)CC1
remaining binding (binding, competition with immobilised ligand; 1 µM): 74%

C[C@@H]1CCN(c2nccc(-c3cnn4ncccc34)n2)C1
remaining binding (binding; 1 µM): 100%

CNC(=O)[C@@H]1CC[C@@H](n2c(-c3ccc4cnccc4c3)nc3ccc(C(=O)NCc4cccc(C(N)=O)c4)cc32)C1
remaining binding (binding, competition with immobilised ligand; 1 µM): 100%

O=C(NCC1CCOCC1)c1n[nH]cc1NC(=O)c1c(F)cccc1F
remaining binding (binding, competition with immobilised ligand; 1 µM): 100%

CCN1CCN(Cc2ccc(C(=O)Nc3ccc(C)c(Oc4ccc5c(c4)CC(=O)N5)c3)cc2C(F)(F)F)CC1
remaining binding (binding, competition with immobilised ligand; 1 µM): 100%

CN(C)c1ncc(F)c(-c2cnn3ncccc23)n1
remaining binding (binding; 1 µM): 100%

CSc1cccnc1N1CCN(Cc2nc3ccccc3[nH]2)CC1
remaining binding (cell-free assay, competition with immobilised ligand; 1 µM): 100%

O=C(c1ccc(Nc2nccc(-c3cc4ccccc4s3)n2)cc1)N1CCC(N2CCCC2)CC1
remaining binding (binding, competition with immobilised ligand; 1 µM): 100%

CC1=C(C#N)[C@@H](c2ccc3[nH]nc(C)c3c2)C(C#N)=C(c2ccc(Cl)cc2)N1
remaining binding (cell-free assay, competition with immobilised ligand; 1 µM): 81.4%

O=C(NCCCN1CCOCC1)c1ccc(Nc2nccc(-c3cc4ccccc4s3)n2)cc1
remaining binding (binding, competition with immobilised ligand; 1 µM): 100%

CNC(=O)Nc1ccc2c(c1)CC[C@@]21OC(=O)N(CC(=O)N(Cc2ccc(F)cc2)[C@@H](C)C(F)(F)F)C1=O
remaining binding (cell-free assay, competition with immobilised ligand; 1 µM): 100%

CC1CCCN1c1nccc(-c2cnn3ncccc23)n1 (stereo not shown)
remaining binding (binding; 1 µM): 100%

O=C(NC[C@@H]1[C@H]2CN(C(=O)OCc3cc(C(F)(F)F)cc(C(F)(F)F)c3)C[C@@H]12)c1ccc2[nH]nnc2c1
remaining binding (cell-free assay, competition with immobilised ligand; 1 µM): 100%

Nc1ncc2c(n1)-c1c([nH]c3ccc(C#CC4CC4)cc13)CCCC2
remaining binding (binding, competition with immobilised ligand; 1 µM): 97%

F[C@@H]1CCN(c2nccc(-c3cnn4ncccc34)n2)C1
remaining binding (binding; 1 µM): 0%

CN(c1ccnc(CNc2nc(Nc3ccc4c(c3)CC(=O)N4)ncc2C(F)(F)F)n1)S(C)(=O)=O
remaining binding (cell-free assay, competition with immobilised ligand; 1 µM): 100%
